From ChEMBL document CHEMBL4261506, “Synthesis and biological evaluation of N-alkyl naphthoimidazoles derived from β-lapachone against Trypanosoma cruzi bloodstream trypomastigotes” (Medchemcomm, 2017)

Tested on: not listed separately
Experiment: Cytotoxicity against Swiss mouse peritoneal macrophages after 24 hrs by Prestoblue assay
Format: cell-based, Peritoneal macrophage
Details: read-out: LC50

Row | SMILES | CC50 at 24 h [µM]
1 | CCCCCCn1cnc2c3c(c4ccccc4c21)OC(C)(C)CC3 | 117
2 | CCCCCCn1cnc2c3ccccc3c3c(c21)CCC(C)(C)O3 | 422

Tested on: Trypanosoma cruzi
Experiment: Trypanocidal activity against bloodstream trypomastigote stage of Trypanosoma cruzi Y isolated from parasite infected Swiss mouse assessed as induction of parasite lysis after 24 hrs by Neubauer chamber based cell counting method
Format: functional, organism-based
Details: not given
In short: (§1)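 Y-strain bloodstream trypomastigotes at 5 × 10^6 cells per ml in DME medium plus 10% blood (some runs in DMES without blood), mixed 1:1 with compound diluted in DME at twice final concentration. DMSO final ≤0.1%. Incubated at 4 °C. Cells counted after 24 h; IC50 taken as the concentration giving 50% parasite lysis.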

Row | SMILES | IC50 [µM]
3 | Cc1ccc(-c2nc3c([nH]2)c2c(c4ccccc43)OC(C)(C)CC2)cc1 | 37.5

Tested on: Trypanosoma cruzi
Experiment: Potency index, ratio of benznidazole IC50 to test compound IC50 for bloodstream trypomastigote stage of Trypanosoma cruzi Y
Format: functional
Details: not given

Row | SMILES | Ratio IC50
4 | CCCCCCn1cnc2c3c(c4ccccc4c21)OC(C)(C)CC3 | 2.2
5 | CCCCCCn1cnc2c3ccccc3c3c(c21)CCC(C)(C)O3 | 3.2

Tested on: Trypanosoma cruzi
Experiment: Trypanocidal activity against trypomastigote stage of Trypanosoma cruzi
Format: functional, organism-based
Details: not given
In short: as §1

Row | SMILES | IC50 [µM]
6 | CC1(C)CCc2c(c3ccccc3c3nc(-c4ccccc4)[nH]c23)O1 | 37

Tested on: not listed separately
Experiment: Selectivity index, ratio of LC50 for Swiss mouse peritoneal macrophages to IC50 for bloodstream trypomastigote stage of Trypanosoma cruzi Y
Format: toxicity
Details: read-out: Ratio LC50/IC50
In short: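 Y strain bloodstream trypomastigotes at 5 × 10^6 cells/ml in DME plus 10% blood, mixed 1:1 with compound at twice the final concentration, 24 h at 4 °C, counted; IC50 = 50% lysis. […] Index = LC50/IC50. DMSO final ≤0.1%.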

Row | SMILES | selectivity ratio
7 | CCCCCCn1cnc2c3c(c4ccccc4c21)OC(C)(C)CC3 | 2.7
8 | CCCCCCn1cnc2c3ccccc3c3c(c21)CCC(C)(C)O3 | 13.4

Tested on: Trypanosoma cruzi
Experiment: Trypanocidal activity against bloodstream trypomastigote stage of Trypanosoma cruzi Y assessed as induction of parasite lysis after 24 hrs by Neubauer chamber based cell counting method
Format: functional, organism-based
Details: not given
In short: as §1

Row | SMILES | IC50 [µM]
9 | CC1(C)CCc2c(c3ccccc3c3nc(-c4ccc([N+](=O)[O-])cc4)[nH]c23)O1 | 250
10 | COc1ccccc1-c1nc2c([nH]1)c1c(c3ccccc32)OC(C)(C)CC1 | > 6500
11 | CC1(C)CCc2c(c3ccccc3c3nc(-c4ccc(C(F)(F)F)cc4)[nH]c23)O1 | 250
12 | CC1(C)CCc2c(c3ccccc3c3nc(-c4cccs4)[nH]c23)O1 | 170
13 | Cc1cccc(-c2nc3c([nH]2)c2c(c4ccccc43)OC(C)(C)CC2)c1 | 37.5
14 | CCCCCCCCn1cnc2c3ccccc3c3c(c21)CCC(C)(C)O3 | 180
15 | CC1(C)CCc2c(c3ccccc3c3nc[nH]c23)O1 | 89.5
16 | CCCCCCn1cnc2c3c(c4ccccc4c21)OC(C)(C)CC3 | 42.5
17 | CC1(C)CCc2c(c3ccccc3c3nc(-c4ccc(Cl)cc4Cl)[nH]c23)O1 | > 4000
18 | CCCn1cnc2c3ccccc3c3c(c21)CCC(C)(C)O3 | 172
19 | CC1(C)CCc2c(c3ccccc3c3nc(-c4ccccc4C#N)[nH]c23)O1 | > 6500
20 | CCCCn1cnc2c3c(c4ccccc4c21)OC(C)(C)CC3 | 106
21 | CCCCCCCn1cnc2c3c(c4ccccc4c21)OC(C)(C)CC3 | 407
22 | CC1(C)CCc2c(c3ccccc3c3nc(-c4c(Cl)cccc4Cl)[nH]c23)O1 | 2120
23 | CCCCCCCCn1cnc2c3c(c4ccccc4c21)OC(C)(C)CC3 | 376
24 | CCCCCCCCCn1cnc2c3ccccc3c3c(c21)CCC(C)(C)O3 | 295
25 | CCCCCCCCCCCCn1cnc2c3c(c4ccccc4c21)OC(C)(C)CC3 | > 500
26 | CCCCCn1cnc2c3ccccc3c3c(c21)CCC(C)(C)O3 | 124
27 | CC1(C)CCc2c(c3ccccc3c3nc(-c4cccc5ccccc45)[nH]c23)O1 | 1680
28 | COc1cc(-c2nc3c([nH]2)c2c(c4ccccc43)OC(C)(C)CC2)ccc1O | 252
29 | CCCCCCCCCn1cnc2c3c(c4ccccc4c21)OC(C)(C)CC3 | 195
30 | CCCCCCn1cnc2c3ccccc3c3c(c21)CCC(C)(C)O3 | 31.5
31 | CCCCn1cnc2c3ccccc3c3c(c21)CCC(C)(C)O3 | 123
32 | COc1ccc(-c2nc3c([nH]2)c2c(c4ccccc43)OC(C)(C)CC2)cc1 | 250
33 | CCCn1cnc2c3c(c4ccccc4c21)OC(C)(C)CC3 | 99.7
34 | CCCCCCCn1cnc2c3ccccc3c3c(c21)CCC(C)(C)O3 | 99
35 | CCCCCCCCCCCCn1cnc2c3ccccc3c3c(c21)CCC(C)(C)O3 | 192
36 | CCCCCn1cnc2c3c(c4ccccc4c21)OC(C)(C)CC3 | 92.7
